# Reference: ChEMBL document CHEMBL4014344, “Discovery of the Soluble Guanylate Cyclase Stimulator Vericiguat (BAY 1021189) for the Treatment of Chronic Heart Failure” (J Med Chem, 2017)
# pEC50, pIC50: −log10 of the molar value. Calls of active or inactive are those of the source. The calls are words filed in the database; no cut-off is given here.
# Tests used:
# [1] = Volume of distribution at steady state in iv dosed Wistar rat after 24 hrs by LC-MS analysis; assay type: ADME, organism-based; settings: in vivo, read-out: Vdss
# Method in brief: (§1)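 Male Wistar rats and female beagle dogs. iv in plasma/DMSO (rat) or H2O/PEG 400/EtOH (dog). Oral gavage in H2O/PEG 400/EtOH for both. Rats jugular-catheterised ≥1 d before dosing. Usually >10 blood samples, at least two after 24 h. Plasma quantified by LC-MS with internal standard. CL, t1/2, Vss and F calculated from plasma curves. Blood clearance via blood/plasma ratio (20 min blood incubation).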
# [2] = Clearance in iv dosed Wistar rat blood after 24 hrs by LC-MS analysis; assay type: ADME, organism-based; settings: whole blood; method in brief: as §1
# [3] = Clearance in iv dosed Beagle dog blood after 24 hrs by LC-MS analysis; assay type: ADME, organism-based, Canis lupus familiaris; settings: whole blood; method in brief: as §1
# [4] = Oral bioavailability in Wistar rat administered via oral gavage after 24 hrs by LC-MS analysis; assay type: ADME, organism-based; settings: in vivo; method in brief: as §1
# Cytochrome P450 1A2 = molecular target: T1, Cytochrome P450 1A2 (Homo sapiens, UniProt P05177); assay: Inhibition of human liver microsomes CYP1A2 using phenacetin as substrate; assay type: ADME
# T1 sequence (P05177 whole entry): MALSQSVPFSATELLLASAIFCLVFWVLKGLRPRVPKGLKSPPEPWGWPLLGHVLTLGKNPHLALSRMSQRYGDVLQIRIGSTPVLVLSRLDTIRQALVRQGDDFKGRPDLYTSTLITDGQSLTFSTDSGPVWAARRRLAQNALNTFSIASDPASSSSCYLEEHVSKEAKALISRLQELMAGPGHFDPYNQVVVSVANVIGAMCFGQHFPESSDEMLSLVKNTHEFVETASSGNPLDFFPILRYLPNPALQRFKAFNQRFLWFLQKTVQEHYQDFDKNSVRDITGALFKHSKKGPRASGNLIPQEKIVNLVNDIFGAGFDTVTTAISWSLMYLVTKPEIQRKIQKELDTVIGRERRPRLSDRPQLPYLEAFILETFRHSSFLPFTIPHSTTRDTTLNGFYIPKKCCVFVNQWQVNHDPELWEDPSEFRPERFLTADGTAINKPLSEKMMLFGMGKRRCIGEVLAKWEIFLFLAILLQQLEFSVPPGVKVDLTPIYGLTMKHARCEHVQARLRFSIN
# Cytochrome P450 2C9 = Cytochrome P450 2C9 (Homo sapiens, UniProt P11712); assay: Inhibition of human liver microsomes CYP2C9 using diclofenac as substrate; assay type: ADME
# Cytochrome P450 2D6 = Cytochrome P450 2D6 (Homo sapiens, UniProt P10635); assay: Inhibition of human liver microsomes CYP2D6 using dextromethorphan as substrate; assay type: ADME
# Cytochrome P450 3A4 = Cytochrome P450 3A4 (Homo sapiens, UniProt P08684); assay: Inhibition of human liver microsomes CYP3A4 using testosterone as substrate preincubated with compound followed by substrate addition; assay type: ADME
# Homo sapiens = species: Homo sapiens; assay: Stimulation of sGC (unknown origin) using alpha-[32P]-GTP as substrate assessed as increase in [32P]-cGMP formation at 100 uM in presence of sGC inhibitor ODQ
# Method in brief: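 Purified recombinant sGC (0.2 μg/mL) assayed by [32P]-cGMP formation from α-[32P]-GTP, with 200 μM GTP, 3 mM Mn2+/Mg2+ and 1 mM cGMP. Substrate turnover kept <10%. DMSO ≤1% (v/v). ODQ present. Activity expressed as x-fold over basal. Duplicates, repeated five times.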
# [5] = Stimulation of rat sGC expressed in CHO cells using GTP as substrate assessed as increase in cGMP formation treated for 6 mins in presence of 30 nM SNAP by luminescence assay; assay type: cell-based
# Method in brief: (§2)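 CHO reporter cells overexpressing sGC, cultured 1 or 2 d, then loaded 3 h with coelenterazine in calcium-free Tyrode. Compound serial dilutions applied 6 min. Calcium added (final 3 mM) and luminescence read for 40 s by CCD camera. SNAP co-applied at 30 or 100 nM where stated. ODQ condition: 10 μM ODQ pretreatment for 3 h.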
# [6] = Stimulation of rat sGC expressed in CHO cells using GTP as substrate assessed as increase in cGMP formation treated for 6 mins in presence of 100 nM SNAP by luminescence assay; assay type: cell-based; method in brief: as §2
# [7] = Stimulation of rat sGC expressed in CHO cells using GTP as substrate assessed as increase in cGMP formation treated for 6 mins in presence of sGC inhibitor ODQ by luminescence assay; assay type: cell-based; method in brief: as §2
# Aorta = assay: Inhibition of phenylephrine-induced contractions in Chinchilla rabbit aortic rings administered at the beginning of the last resting period of 28 mins; assay type: functional; settings: Oryctolagus cuniculus
# Heart [8] = assay: Antihypertensive activity in Wistar Langendorff-perfused heart rat model assessed as reduction in coronary perfusion pressure administered for 20 mins; assay type: functional, tissue-based
# Method in brief: (§3)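 Male Wistar rats (200−250 g) anesthetized with Narcoren 100 mg/kg ip. Excised heart Langendorff-perfused at constant flow 10 mL/min with Krebs−Henseleit buffer gassed with 95% O2/5% CO2. Values expressed as relative change from baseline before compound application.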
# Heart [9] = assay: Cardiotoxicity in Wistar rat assessed as effect on heart rate administered for 20 mins; assay type: toxicity, tissue-based; method in brief: as §3
# Rattus norvegicus [10] = assay: Antihypertensive activity in L-NAME-treated renin transgenic rat co-expressing RenTG(mRRen2)27 assessed as reduction in heart hypertrophy in right ventricle administered qd via oral gavage up to 21 days relative to control; assay type: functional
# Method in brief: (§4)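 Renin transgenic RenTG(mRRen2)27 male rats, 8 weeks old, on L-NAME drinking water (50 mg/L). Dosed by gavage qd with placebo (n = 20) or 3 or 10 mg/kg/day (n = 15 each). At day 22 animals were anesthetized and sacrificed, and left and right ventricles were dissected and weighed for hypertrophy. Unpaired t test versus placebo.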
# Rattus norvegicus [11] = assay: Antihypertensive activity in L-NAME-treated renin transgenic rat co-expressing RenTG(mRRen2)27 assessed as reduction in heart hypertrophy in left ventricle administered qd via oral gavage up to 21 days; assay type: functional; method in brief: as §4
# Rattus norvegicus [12] = assay: Antihypertensive activity in L-NAME-treated renin transgenic rat co-expressing RenTG(mRRen2)27 assessed as reduction in plasma ANP levels at 3 to 10 mg/kg administered qd via oral gavage up to 21 days; assay type: functional, organism-based
# Method in brief: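 Male RenTG(mRRen2)27 rats, 8 weeks old, given L-NAME in drinking water (50 mg/L) throughout. Randomised to placebo (2 mL/kg qd, n = 20) or 3 and 10 mg/kg/day po by gavage qd (n = 15 per group). Tail-cuff blood pressure on day 0, 7, 14 and 21. Plasma taken at day 22 end. Unpaired t test, mean ± SEM.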
# Rattus norvegicus [13] = assay: Effect on mortality in L-NAME-treated renin transgenic rat co-expressing RenTG(mRRen2)27 assessed as increase in survival rate administered qd via oral gavage up to 21 days; assay type: functional
# Method in brief: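 L-NAME (50 mg/L, drinking water) treated male RenTG(mRRen2)27 rats aged 8 weeks. Placebo (n = 20) or 3 or 10 mg/kg/day by oral gavage qd (n = 15/group). Survival checked on days 1, 8, 15 and at study end (day 22).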
# Rattus norvegicus [14] = assay: Effect on mortality in L-NAME-treated renin transgenic rat co-expressing RenTG(mRRen2)27 assessed as survival rate at 10 mg/kg administered qd via oral gavage up to 21 days (reference value: 25%); assay type: functional; settings: 504 h
# Sequence of Cytochrome P450 2C9 (P11712 whole entry): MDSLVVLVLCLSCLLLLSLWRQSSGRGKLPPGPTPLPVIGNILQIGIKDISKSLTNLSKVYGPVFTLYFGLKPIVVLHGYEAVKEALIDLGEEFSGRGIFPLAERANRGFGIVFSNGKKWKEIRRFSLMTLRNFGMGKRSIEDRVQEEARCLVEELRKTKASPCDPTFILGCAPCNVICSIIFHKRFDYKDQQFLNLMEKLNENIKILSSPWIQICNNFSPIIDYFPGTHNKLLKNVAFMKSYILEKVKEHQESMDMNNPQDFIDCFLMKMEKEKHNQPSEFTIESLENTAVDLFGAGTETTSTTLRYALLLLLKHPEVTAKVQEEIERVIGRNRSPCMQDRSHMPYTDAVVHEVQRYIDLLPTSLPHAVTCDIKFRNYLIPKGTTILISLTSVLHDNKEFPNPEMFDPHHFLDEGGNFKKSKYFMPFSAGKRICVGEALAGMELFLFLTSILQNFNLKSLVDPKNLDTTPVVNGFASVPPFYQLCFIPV
# Sequence of Cytochrome P450 3A4 (P08684 whole entry): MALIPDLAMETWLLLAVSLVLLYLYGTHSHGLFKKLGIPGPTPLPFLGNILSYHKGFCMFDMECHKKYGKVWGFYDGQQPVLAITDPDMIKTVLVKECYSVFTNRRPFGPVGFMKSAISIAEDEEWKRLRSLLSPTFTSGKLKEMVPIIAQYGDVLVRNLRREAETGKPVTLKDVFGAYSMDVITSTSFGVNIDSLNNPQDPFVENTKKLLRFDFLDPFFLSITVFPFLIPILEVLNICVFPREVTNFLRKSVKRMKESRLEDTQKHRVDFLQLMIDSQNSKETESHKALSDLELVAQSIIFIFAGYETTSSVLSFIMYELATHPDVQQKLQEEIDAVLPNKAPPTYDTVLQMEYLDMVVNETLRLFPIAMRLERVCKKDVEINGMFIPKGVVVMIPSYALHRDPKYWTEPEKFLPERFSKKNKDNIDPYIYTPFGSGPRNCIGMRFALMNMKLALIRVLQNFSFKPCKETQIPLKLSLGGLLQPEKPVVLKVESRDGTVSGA
# Sequence of Cytochrome P450 2D6 (P10635 whole entry): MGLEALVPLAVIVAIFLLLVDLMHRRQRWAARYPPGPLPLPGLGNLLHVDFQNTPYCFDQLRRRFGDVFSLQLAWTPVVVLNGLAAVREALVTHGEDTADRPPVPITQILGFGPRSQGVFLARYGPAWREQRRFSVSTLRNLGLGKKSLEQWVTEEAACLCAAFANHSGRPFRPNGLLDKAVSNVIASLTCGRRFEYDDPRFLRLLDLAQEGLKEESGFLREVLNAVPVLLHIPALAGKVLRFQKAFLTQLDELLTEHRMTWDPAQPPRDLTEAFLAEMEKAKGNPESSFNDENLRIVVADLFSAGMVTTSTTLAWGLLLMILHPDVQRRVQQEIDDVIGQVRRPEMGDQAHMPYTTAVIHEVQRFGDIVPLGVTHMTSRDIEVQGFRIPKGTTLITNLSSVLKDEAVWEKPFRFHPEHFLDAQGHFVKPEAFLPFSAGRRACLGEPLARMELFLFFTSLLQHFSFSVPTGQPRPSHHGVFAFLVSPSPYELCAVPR
smiles,measurement,setting,value
COC(=O)Nc1c(N)nc(-c2nn(Cc3ccccc3F)c3ncc(F)cc23)nc1N [VERICIGUAT],Vd,[1],1 L/kg
same,clearance,[2],0.3 L/h/kg
same,clearance,[3],0.2 L/h/kg
same,bioavailability,[4],65%
same,pIC50,Cytochrome P450 1A2,< 4.30
same,pIC50,Cytochrome P450 2C9,< 4.30
same,pIC50,Cytochrome P450 2D6,< 4.30
same,pIC50,Cytochrome P450 3A4,< 4.30
same,Activity,Homo sapiens,inactive
same,pEC50,[5],7.41
same,pEC50,[6],7.97
same,pEC50,[7],6.59
same,pIC50,Aorta,6.16
same,Activity,Heart [8],Dose-dependent effect
same,Activity,Heart [9],Non-Toxic
same,Activity,Rattus norvegicus [10],Dose-dependent effect
same,Activity,Rattus norvegicus [11],Dose-dependent effect
same,Activity,Rattus norvegicus [12],Active
same,Activity,Rattus norvegicus [13],Dose-dependent effect
same,survival at 10 mg/kg,Rattus norvegicus [14],90%
